Screening data deposited in PubChem by The Scripps Research Institute Molecular Screening Center.
The sample as a whole holds a higher share of hits than the screen did.
RORa inhibitor: blocks the human nuclear receptor RORA. CHO-K1 Gal4-RORA LBD luciferase reporter, luminescence. AID 561. 0.43% of 65,000 active. inhibition, % at 10 µM. P35398;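 active = inhibition above the mean of all tested compounds plus 3 SD, cut at about 52% in these data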;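 also: 0% = RORA-transfected cells with DMSO and 100% = mock-transfected cells lacking RORA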
Target sequence (P35398 whole entry, looked up, the tested form may be a part): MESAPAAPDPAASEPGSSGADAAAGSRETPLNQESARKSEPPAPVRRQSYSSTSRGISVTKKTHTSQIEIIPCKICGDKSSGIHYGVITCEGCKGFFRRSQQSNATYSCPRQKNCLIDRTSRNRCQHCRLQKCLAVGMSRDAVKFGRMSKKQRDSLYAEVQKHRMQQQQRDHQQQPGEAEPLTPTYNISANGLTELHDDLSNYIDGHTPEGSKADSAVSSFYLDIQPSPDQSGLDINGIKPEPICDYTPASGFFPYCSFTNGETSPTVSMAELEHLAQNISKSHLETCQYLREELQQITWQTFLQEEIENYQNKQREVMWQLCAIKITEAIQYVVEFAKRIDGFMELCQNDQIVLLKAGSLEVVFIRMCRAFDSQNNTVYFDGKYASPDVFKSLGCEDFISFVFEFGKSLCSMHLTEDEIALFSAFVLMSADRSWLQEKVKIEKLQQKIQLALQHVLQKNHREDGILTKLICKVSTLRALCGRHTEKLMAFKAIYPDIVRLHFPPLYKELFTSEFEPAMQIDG
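Test system: CHO-K1 cells with Gal4-hRORA LBD fusion and pG5-luc reporter | Timing: 20 h compound treatment, 37 °C | Detection: Luminescence from basal luciferase reporter expression | Read-out basis: % inhibition of basal luciferase versus +RORA/-RORA DMSO controls | Repeats: One measurement per compound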
Numbers without * were called inactive.

SMILES | RORa inhibitor
COc1ccccc1N1CCN(c2ncnc3c2oc2ccccc23)CC1 | -56
Cc1c(C(=O)O)[nH]c2c1C(=O)CC(c1ccc(Cl)cc1)C2 (configuration not stated) | -9
COc1ccc(-c2cc(=O)n(-c3nc4ccccc4[nH]3)[nH]2)cc1 | 8
CCCCN(CCCC)S(=O)(=O)c1ccc(C(=O)Nc2nnc(CSC)o2)cc1 | 61*
CCCNc1nc2c(c(=O)n(C)c(=O)n2C)n1Cc1cccc(C)c1 | 55*
COc1cc(CC(NC(C)=O)C(=O)NC2CCN(c3nc(C)cc(C)c3C#N)CC2)cc(OC)c1 (configuration not stated) | 75*
CCc1ccc(S(=O)(=O)NCc2csc(C)n2)s1 | -3
O=C(CCCN1C(=O)c2ccccc2C1=O)N1CCC(c2ccccc2)C1 (configuration not stated) | 29
COC(=O)c1ccc(CSc2nc3c(c(=O)n2-c2ccc(Br)cc2)SCC3)o1 | -5
COc1ccc(S(=O)(=O)N2CCC(n3cnc4cc(C(F)(F)F)ccc43)CC2)cc1 | 18
c1ccc(Cn2c(-c3ccco3)nc3nc4ccccc4nc32)cc1 | -75
O=C(Nc1nc2cc3c(cc2s1)OCO3)C1=COCCO1 | 68*
Cn1ncc(Br)c1C(=O)Nc1ccc(Cl)cn1 | 7
O=C(c1ccccc1)c1ccc(N2CCOCC2)c(F)c1 | -74
CCOC(=O)N1CCC(N2Cc3cccc(C(=O)N4CC(C)CC(C)C4)c3C2=O)CC1 (configuration not stated) | 12
CCOC(=O)N1CCN(C(=O)CSc2nnc(Cc3ccccc3)o2)CC1 | 7
CCCCOc1ccc(C2(C)CC(=O)NC2=O)cc1 (configuration not stated) | -15
COc1cccc2c1C(=O)c1c(O)c3c(c(O)c1C2=O)C[C@@](O)(C(=O)CO)C[C@@H]3O[C@H]1C[C@H](N)[C@H](O)[C@H](C)O1 | 63*
CCc1nn2c(=O)cc(N3CCN(c4cc(C)nc5ccccc45)CC3)nc2s1 | -1
C=CCn1c(CCNC(=O)C(C)(C)C)nc2ccccc21 | 14
CCn1cc(C(=O)Nc2cc3c(cc2NC(C)=O)OCCO3)c(=O)c2ccc(C)nc21 | 3
Cn1c(-n2c(CCN3C(=O)c4ccccc4C3=O)nc3ccccc3c2=O)nc2ccccc21 | -57
CC(C)C(=O)Nc1ccc2c(c1)C(=O)N(CCC(=O)O)C2=O | 3
O=C1CCC/C1=c1\s/c(=C\c2cccnc2)c(=O)n1-c1ccccc1 | 10
Cc1cc(C(F)(F)F)c2c(N)c(C(=O)Nc3cc(C)on3)sc2n1 | -7
SMILES | RORa inhibitor
CCCCc1ccc(NC(=O)C2CCCO2)cc1 (configuration not stated) | -76
O=C(Nc1ccc(N2CCOCC2)c(Cl)c1)c1ncn[nH]1 | -8
CC(=O)Nc1nc2cc3c(cc2s1)OCO3 | -72
CCN1CCN(Cc2ccc(NC(=O)Nc3ccccc3OC)cc2)CC1 | -49
COc1ccccc1-c1cc(C(F)(F)F)nc(S(=O)(=O)CCCC(=O)Nc2cc(C)on2)n1 | 70*
NC(=O)CSc1nnc(Cc2ccc3c(c2)OCO3)n1C1CCCCC1 | -7
COC(=O)c1cc(Br)c(=O)n(-c2ccc(OC)cc2)c1 | -8
Cc1cc(C)nc(SCC(=O)Nc2ccc(N3CCOCC3)c(Cl)c2)n1 | 53*
Cc1nn(-c2nc3ccccc3s2)c(C)c1Oc1ccccc1O | -66
CCCCn1c(SCC(=O)N2CCN(c3ccccc3)CC2)nc2ccsc2c1=O | 16
Cc1ccc(OCC(=O)N2CCC(N3CCCCCC3)CC2)cc1 | -8
O=C(Sc1nnc(-c2ccccc2)o1)N1c2ccccc2Sc2ccccc21 | 25
CCCCC(=O)Nc1ccc(C(=O)N2CCCC(C(=O)OCC)C2)cc1 (configuration not stated) | -3
COc1ccccc1N1CCN(CC(=O)Nc2ccc(C)c(F)c2)CC1 | -2
COc1ccccc1-c1cc(C(F)(F)F)nc(S(=O)(=O)CCCC(=O)NC(C)C)n1 | 57*
CN1CCN(S(=O)(=O)c2ccc(Br)s2)CC1 | -63
CC(=O)NC(Cc1ccccc1)C(=O)NC1CCN(C(=O)NC2CCCCC2)CC1 (configuration not stated) | 3
COc1ccc(C(NC(=O)C(C)(C)C)NC(=O)C(C)(C)C)cc1 | 25
CCCCNc1cc(=O)n(C)c(=O)[nH]1 | 4
CCc1ccc(NC2=NC(C(=O)NC3CCCCC3)CC(=O)N2)cc1 (configuration not stated) | 17
c1ccc2c(c1)CCN(c1ncnc3c1[nH]c1ccccc13)C2 | 89*
COC(=O)CCC(=O)N1CCc2cc(S(=O)(=O)N3CCc4ccccc43)ccc21 | 19
CCCCc1ccc(C2C(C#N)=C(N)SC(N)=C2C#N)s1 | -8
Cc1nc2c(ccc3nc(NC(=O)c4ccc5c(c4)OCCO5)sc32)s1 | 8
Cc1cc(C)n(-c2c(F)c(F)c(CN3CCOCC3)c(F)c2F)n1 | 1
SMILES | RORa inhibitor
O=C(Cc1ccccc1)CC1(O)C(=O)Nc2ccccc21 (configuration not stated) | 4
COc1ccc(CCNC(=O)C2CCCN(S(=O)(=O)c3cccc4nonc34)C2)cc1OC (configuration not stated) | 3
Cc1oc(-c2ccc3c(c2)OCCO3)cc1C(=O)O | 75*
Cn1nc(CC(=O)Nc2ccc(N3CCN(C(=O)OC(C)(C)C)CC3)cc2)c2ccccc2c1=O | 86*
C(=N\n1cnnc1)/c1cccc(Oc2ccccc2)c1 | 3
COc1cc(C(C)=O)ccc1OCC(=O)c1cc(C)n(C2CC2)c1C | 19
CCc1c(C)nc2cc(-c3ccc(OC)cc3)[nH]n2c1=O | -58
Cc1cc(C(=O)CN2C(=O)NC3(CCCc4ccccc43)C2=O)c(C)n1Cc1cccs1 (configuration not stated) | -30
O=C(NCCc1cccc(F)c1)[C@@H]1CSC2c3ccccc3C(=O)N21 (some centres not stated) | 9
CC1CCCCN1C(=O)C1CC(c2ccc(F)cc2)=NO1 (configuration not stated) | -49
CCOC(=O)C1CCN(C(=O)Nc2ccccc2Cl)CC1 | 16
COc1ccc(O)c(C(=O)CC(=O)c2ccc(F)cc2)c1 | 58*
Cn1nnc(NC(=O)CSc2nnnn2-c2ccc(F)cc2)n1 | 17
NC(=O)CC1NC(=O)c2ccccc21 (configuration not stated) | -2
O=c1cc(N2CCc3ccccc32)[nH]c(=O)n1Cc1ccc(F)cc1 | -10
CCOc1ccccc1-n1c(COc2ccc(C)cc2)nnc1SCC(N)=O | 7
Cc1nnc(Sc2nc(Sc3nnc(C)s3)nc(N3CCN(C)CC3)n2)s1 | 93*
CC(=O)Nc1ccccc1OCC(=O)c1cc(C)n(Cc2cccs2)c1C | 89*
CCC(C)NC(=O)c1cc(-c2ccc(OC)cc2)on1 (configuration not stated) | -60
Cc1nc(NC(=O)C2CC3CCCC(C2)C3=O)sc1C (configuration not stated) | -62
CN(C)c1ccc(NC(=S)c2ccccn2)cc1 | 84*
c1nc(N2CCN(Cc3ccc4c(c3)OCO4)CC2)c2[nH]cnc2n1 | 22
Oc1c(CN2CCCCC2)cc(COCc2ccccc2)c2cccnc12 | 53*
Cc1cc(C(=O)COC(=O)c2ccc3c(c2)OCO3)c(C)n1Cc1cccs1 | 27
Cc1cc2c(cc(C(=O)OCC(=O)NCc3cccs3)n2C(C)C)o1 | -57
SMILES | RORa inhibitor
COc1ccc(C2(C(=O)NCC3CCCO3)CCOCC2)cc1 (configuration not stated) | 1
O=C(c1ccc2c(c1)OCO2)N1CCc2ccccc2C1 | -66
O=S(=O)(c1ccc(NC2CCCCC2)cc1)N1CCOCC1 | 12
COC(=O)Cn1ncn2c(cc3oc(C)cc32)c1=O | -34
O=C1Nc2ccccc2OC1CC(=O)N1CCCC1 (configuration not stated) | -2
CCOc1ccccc1C1C(C#N)=C(SCC(=O)OC)NC(=O)C1C(=O)OC (configuration not stated) | 0
Nc1ccc2oc(-c3cc(Br)ccc3Cl)nc2c1 | 58*
